Laboratory results taken from ChEMBL document CHEMBL4619723, “New CDK8 inhibitors as potential anti-leukemic agents - Design, synthesis and biological evaluation” (Bioorg Med Chem, 2020).
pEC50: −log10 of the molar value.

Legend:
[1] = target: Protein kinase C theta type (Homo sapiens) (UniProt Q04759); test: Inhibition of biotinylated ligand binding to wild-type human partial length PRKCQ (L350 to S706 residues) expressed in bacterial expression system at 50 nM measured after 1 hr by kinomescan assay relative to control
Protein kinase C theta type (Homo sapiens), sequence (Q04759 whole entry, looked up, the tested form may be a part): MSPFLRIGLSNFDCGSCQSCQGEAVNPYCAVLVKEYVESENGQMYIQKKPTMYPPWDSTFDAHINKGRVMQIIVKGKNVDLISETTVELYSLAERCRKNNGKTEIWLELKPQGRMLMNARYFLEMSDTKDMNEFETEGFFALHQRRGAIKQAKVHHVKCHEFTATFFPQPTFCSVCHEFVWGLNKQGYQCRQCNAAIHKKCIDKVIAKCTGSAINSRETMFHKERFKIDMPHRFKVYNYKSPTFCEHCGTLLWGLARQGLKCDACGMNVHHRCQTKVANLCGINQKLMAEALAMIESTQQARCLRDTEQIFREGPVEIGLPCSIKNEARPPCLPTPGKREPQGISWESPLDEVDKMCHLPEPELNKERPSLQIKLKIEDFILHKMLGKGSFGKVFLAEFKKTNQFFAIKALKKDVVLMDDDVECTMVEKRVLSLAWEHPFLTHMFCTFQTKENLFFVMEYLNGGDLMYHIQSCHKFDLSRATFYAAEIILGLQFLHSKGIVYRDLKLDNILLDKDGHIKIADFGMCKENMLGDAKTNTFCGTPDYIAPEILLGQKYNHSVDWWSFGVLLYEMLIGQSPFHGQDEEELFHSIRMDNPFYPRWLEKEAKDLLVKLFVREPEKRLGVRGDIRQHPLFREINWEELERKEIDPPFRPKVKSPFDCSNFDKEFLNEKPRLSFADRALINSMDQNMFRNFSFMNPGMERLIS
Outline: (§1)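 Kinase-tagged T7 phage was grown in an E. coli BL21-derived host at 32 °C until lysis, and the lysate was clarified. Kinase was bound to streptavidin beads carrying a biotinylated ligand, with test compound at 50 nM (final DMSO), in binding buffer for 1 h at rt. Bound kinase was eluted and quantified by qPCR. Result is POC relative to the DMSO (100%) and control-compound (0%) references.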

MOLM-13 = test: cells; conditions: Homo sapiens, MOLM-13, 48 h
[2] = target: SRSF protein kinase 3 (Homo sapiens) (UniProt Q9UPE1); test: Inhibition of biotinylated ligand binding to wild-type human partial length SRPK3 (P41 to P567 residues) expressed in bacterial expression system at 50 nM measured after 1 hr by kinomescan assay relative to control; outline: as §1
SRSF protein kinase 3 (Homo sapiens), sequence (Q9UPE1 whole entry, the tested form may be a part): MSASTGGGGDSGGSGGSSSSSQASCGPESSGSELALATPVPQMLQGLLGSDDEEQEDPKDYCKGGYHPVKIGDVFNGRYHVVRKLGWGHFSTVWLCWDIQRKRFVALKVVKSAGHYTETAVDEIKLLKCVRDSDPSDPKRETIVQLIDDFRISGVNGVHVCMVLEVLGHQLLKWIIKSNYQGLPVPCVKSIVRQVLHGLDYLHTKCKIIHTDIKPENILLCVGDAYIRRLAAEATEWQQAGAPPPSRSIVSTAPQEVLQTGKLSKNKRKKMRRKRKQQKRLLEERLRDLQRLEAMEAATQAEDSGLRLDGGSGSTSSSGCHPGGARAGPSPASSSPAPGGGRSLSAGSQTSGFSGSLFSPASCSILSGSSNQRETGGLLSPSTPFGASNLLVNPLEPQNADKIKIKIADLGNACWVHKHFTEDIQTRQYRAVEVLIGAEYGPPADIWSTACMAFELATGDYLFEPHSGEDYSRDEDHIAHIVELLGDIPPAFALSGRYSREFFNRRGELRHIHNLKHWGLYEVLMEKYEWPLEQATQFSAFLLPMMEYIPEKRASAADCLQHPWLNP

CN(C)[C@@H]1CC[C@@]2(C)[C@@H](CC[C@@H]3[C@@H]2CC[C@]2(C)C(c4cccc5cnccc45)=CC[C@@H]32)C1
inhibition [1]: > 80%
pEC50 (MOLM-13): 5.23
inhibition [2]: > 80%
